Screening results from PubChem BioAssay.
The list is not random: actives were taken first. Their share in the collection is about 5.2%.
M1 agonist: agonists of M1 muscarinic receptor | CHO-M1 cells, Fluo-4 calcium fluorescence, agonist mode; hits give high values | B-score at 10 µM | actives 3% (n = 64,000) | AID 626;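 active means fluorescence rise, raw or as B-score row- and column-corrected plate score, outside the 99.7% band of its plate's samples, either direction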
tolC growth inh: E. coli tolC mutant growth inhibition; actives 2.2% (n = 65,000); AID 573; growth inhibition, % at 10 µM (by protocol); E. coli BW25113 tolC mutant growth, OD615;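 active means growth inhibition at or above a cutoff equal to the mean over every tested compound plus 3 SD, cut at about 60% in these data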;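 further: growth measured after 20 h incubation at 37 °C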
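Test system: tolC-deleted E. coli BW25113 | Medium: LB with kanamycin 50 µg/mL | Compound dosing: Single concentration, 10 µM final per compound | Schedule: 37 °C, 20 h exposure | Measured by: OD at 615 nm | Evaluation: Percent growth inhibition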
E coli WT exp: growth inhibitors of E. coli BW25113 wild type | OD600 absorbance | growth inhibition, % at 100 µM | actives 0.15% (n = 98,000) | AID 710;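 active means growth inhibition above about 50% at one test dose, limit read from the data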;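 further: growth measured after 20 h incubation at 37 °C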
AP complement: orthogonal test for alternative complement pathway inhibitors; Human serum alternative complement pathway, LPS-coated ELISA, C3 deposition; tested in compound mixtures; inhibition, % at 5 µM; actives 0.08% (n = 62,000);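 active means inhibition above 30% in each of the two pooled mixtures holding the compound, so the lower value exceeds 30%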;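 further: 0% = serum in Mg-EGTA without compound and 100% = EDTA serum blank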
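Medium: diluted human serum in Mg2+-EGTA GVB++. Assay system: human serum complement alternative pathway, C3 deposition onto LPS. Also added: Plate-bound LPS. Technique: Anti-C3 ELISA, OD 450 nm. Measure: percent inhibition. Incubation: 1 h at 37 °C. Dosing: 5 µM each compound, pools of ten, 50 µM per pool.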
WNV protease inh: blocks West Nile virus NS2B-NS3 protease activity; P06935; WNV NS2B-NS3 protease, fluorogenic substrate Ex360/Em465; hits give low values; z-score (test concentration not listed); actives 0.18% (n = 65,000); AID 577; in the data active means z-score below about -3
Target sequence (P06935 1371-1501 limits assumed): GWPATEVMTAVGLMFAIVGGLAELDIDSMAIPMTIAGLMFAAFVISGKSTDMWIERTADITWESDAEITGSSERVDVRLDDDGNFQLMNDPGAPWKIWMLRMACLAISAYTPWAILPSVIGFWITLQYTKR
Target sequence (P06935 1502-1679 limits assumed): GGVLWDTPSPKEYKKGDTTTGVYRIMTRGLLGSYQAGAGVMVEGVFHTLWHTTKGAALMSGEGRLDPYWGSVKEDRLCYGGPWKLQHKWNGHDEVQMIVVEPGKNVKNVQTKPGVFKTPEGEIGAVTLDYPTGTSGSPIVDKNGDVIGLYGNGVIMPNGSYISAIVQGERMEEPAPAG
M1 antagonist: blocks the rat M1 muscarinic receptor response to acetylcholine. CHO-M1 cells, Fluo-4 calcium, ACh EC80 antagonist mode; hits give low values. actives 3.4% (n = 64,000). B-score at 10 µM. P08482;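 active means calcium fluorescence response, raw or row-and-column corrected B-score, differing from the plate sample mean either way at a set confidence level, mostly lower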
M1 antag confirm: M1 muscarinic receptor (rat) antagonism, confirmed | CHO-M1 cells, Fluo-4 calcium, ACh EC80 antagonism; hits give low values | actives 43% (n = 1,700) | calcium response (max-min fluorescence) at 10 µM | AID 677 | shares compounds with M1 antagonist;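 active means calcium response below the same-plate mean of wells given acetylcholine alone at its 80%-effect dose, minus 3 SD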;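 further: raw fluorescence intensity difference in arbitrary instrument units and not normalized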
mGluR4 antag: mGluR4 (human) activity, M1 antagonist secondary assay; shares compounds with M1 antagonist; actives 0.9% (n = 1,700); AID 678; CHO-mGluR4 calcium flux, Fluo-4 fluorescence, glutamate EC80; hits give low values; fluorescence response (max-min) at 10 µM;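 active means fluorescence response below the plate's average for near-maximal glutamate wells, less 3 SD of those wells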;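 further: raw unnormalized fluorescence span taken in the window right after glutamate addition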
The depositor's hits bear a star.

Screening COCCn1nnnc1C(c1cc2ccc(OC)cc2[nH]c1=O)N1CCN(C2CCCCC2)CC1 (stereo not given) returned M1 agonist -0.7, tolC growth inh -15, E coli WT exp -2, AP complement 0, WNV protease inh 1.1 and M1 antagonist -0.57.
Screening COc1ccc(N=C2C(=O)Nc3ccccc32)cc1 returned M1 agonist 1.7, tolC growth inh -10, E coli WT exp 4, AP complement 10, WNV protease inh 0.07, M1 antagonist -4.4*, M1 antag confirm 700 and mGluR4 antag 197.
For CCOC(=O)c1c(-c2cccs2)csc1NC(=O)c1ccncc1 the results were M1 agonist 0.33, tolC growth inh 2, E coli WT exp -12, WNV protease inh -0.47 and M1 antagonist -0.17.
`CC(=O)c1ccccc1OCCCN1CCCCC1` gave M1 agonist 0.13, tolC growth inh -6, E coli WT exp -6, AP complement -1, WNV protease inh 0.72, M1 antagonist -2.3*, M1 antag confirm 356* and mGluR4 antag 225.
For COCCNC(=O)CN1CCN(Cc2cccc(Cl)c2)C1=O the results were M1 agonist 0.043, tolC growth inh -13, E coli WT exp -1, AP complement -2, WNV protease inh 1 and M1 antagonist -0.55.
For COc1cc(NS(=O)(=O)c2ccc(NC(=O)c3ccco3)cc2)nc(OC)n1 the results were M1 agonist -1.8, tolC growth inh -14, E coli WT exp -3, AP complement 11, WNV protease inh 1.6, M1 antagonist -2.2*, M1 antag confirm 665 and mGluR4 antag 236.
CCOc1ccc2c(c1)c1nnc(SCC(=O)N3CCC(C)CC3)nc1n2C was read as M1 agonist 1, tolC growth inh 14, E coli WT exp -1, AP complement 5, WNV protease inh 1.3, M1 antagonist -4.6*, M1 antag confirm 333* and mGluR4 antag 231.
Cc1noc(/C=C/N(C)C)c1S(=O)(=O)N(C)CC(=O)N1CCc2ccccc21 was read as M1 agonist 0.52, tolC growth inh -17, E coli WT exp -10, AP complement 9, WNV protease inh 0.11 and M1 antagonist -0.0052.
Cc1nc(-c2cccc(S(=O)(=O)N3CCCC(C)C3)c2)cs1 (stereo not given) was read as E coli WT exp 10.
Screening CCOC(=O)c1nnn(-c2nonc2N)c1CN(C)Cc1ccccc1 returned tolC growth inh 11, E coli WT exp 5, AP complement -3 and WNV protease inh -0.0084.
Screening COc1ccc(/C=C\C(=O)CC(O)(c2ccccc2)C(F)(F)F)cc1 (stereo not given) returned E coli WT exp 7.
`COc1ccc2cc(CN(Cc3cccnc3)S(=O)(=O)c3ccccc3)c(=O)[nH]c2c1` gave M1 agonist 0.94, tolC growth inh 4, E coli WT exp 4, AP complement -3, WNV protease inh 0.63, M1 antagonist -2.4*, M1 antag confirm 591 and mGluR4 antag 242.
CCCCn1nnnc1SCC(=O)N1CCOCC1 was read as E coli WT exp -2.
COc1cc(CC(=O)Nc2nccs2)cc(OC)c1OC was read as M1 agonist -1.4, tolC growth inh -13, E coli WT exp 8, AP complement 10, WNV protease inh 2 and M1 antagonist -0.073.
`COc1ccc(S(=O)(=O)N(C)c2ccc(OCC(=O)Nc3cc(C)on3)cc2)cc1` gave M1 agonist -0.64, tolC growth inh 10, E coli WT exp -9, AP complement 6, WNV protease inh 2, M1 antagonist -2.8*, M1 antag confirm 604 and mGluR4 antag 218.
`Cc1nn(Cc2ccccc2Cl)c2sc(C(=O)NCCCn3ccnc3)cc12` gave M1 agonist -1.3, tolC growth inh 2, E coli WT exp 3, AP complement 1, WNV protease inh 2.4, M1 antagonist -7.9*, M1 antag confirm 287* and mGluR4 antag 186.
For Clc1ccccc1OCCCCN1CCCC1 the results were M1 agonist -0.89, tolC growth inh -4, E coli WT exp 6, AP complement 0, WNV protease inh -0.22, M1 antagonist -1.7*, M1 antag confirm 454 and mGluR4 antag 186.
CC1(C)NC(=O)N(c2ccccc2Cl)C1(C)NO (stereo not given) was read as M1 agonist -0.84, tolC growth inh -28, E coli WT exp -5, AP complement 10, WNV protease inh 0.43 and M1 antagonist -0.29.
COc1ccc(OC)c(S(=O)(=O)NCCC2=CCCCC2)c1 was read as M1 agonist 1.2, tolC growth inh 22, E coli WT exp 9, AP complement 12, WNV protease inh -0.75, M1 antagonist -2.7*, M1 antag confirm 441* and mGluR4 antag 229.
For O=S(=O)(Nc1ccc(S(=O)(=O)Nc2nccs2)cc1)c1ccc2c(c1)OCCO2 the results were E coli WT exp 16.
For CCc1cc(=O)oc2c(C)c(OCC(=O)N3CCCc4ccccc43)ccc12 the results were E coli WT exp 0.
`COC(=O)c1[nH]c2ccc(C)cc2c1NC(=O)CCN1CCN(C2CCCCC2)CC1` gave M1 agonist 0.92, tolC growth inh -13, E coli WT exp 3, AP complement 21, WNV protease inh -1.2, M1 antagonist -12*, M1 antag confirm 99* and mGluR4 antag 204.
`COc1cccc(OCC(O)CN2CCC(Cc3ccccc3)CC2)c1` (stereo not given) gave M1 agonist -1, tolC growth inh -1, E coli WT exp -5, AP complement 11, WNV protease inh -0.26, M1 antagonist -2.2*, M1 antag confirm 347* and mGluR4 antag 219.
`CN1CCN(C2=C(Cl)C(=O)N(Cc3ccccc3)C2=O)CC1` gave M1 agonist -0.3, tolC growth inh 3, E coli WT exp 1, AP complement 21, WNV protease inh -0.45, M1 antagonist -5.6*, M1 antag confirm 226* and mGluR4 antag 214.
For Cc1ccc2c(n1)sc1c(N)ncnc12 the results were M1 agonist 0.51, tolC growth inh 22, E coli WT exp 16, AP complement 18, WNV protease inh 0.39 and M1 antagonist 0.65.
